ChEMBL document CHEMBL1142526, “Synthesis of new pyrazolo[5,1-c][1,2,4] benzotriazines, pyrazolo[5,1-c]pyrido[4,3-e][1,2,4] triazines and their open analogues as cytotoxic agents in normoxic and hypoxic conditions” (Bioorg Med Chem, 2008)
pIC50: −log10 of the molar value. Calls of active or inactive are those of the source. The rule behind the calls is not given here.

Key:
HCT-8 [1] = test: Effect on cell cycle arrest in human HCT8 cells in normoxic condition assessed as DNA fragmentation at 10 uM after 48 hrs of drug washout by flow cytometry; assay type: functional
Method in brief: (§1)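 HCT-8 cells in D-MEM high glucose with 10% FCS were seeded at 1–2 × 10^6 per 25 cm² flask, left to adhere overnight, then exposed to drug for 24 h under normoxia or hypoxia. Drug was washed out and cells reoxygenated for 48 h. Floating and adherent cells were pooled, fixed in 70% ice-cold ethanol and stained with PI (50 µg/ml) plus RNase A (5 U/ml) for 30 min. Phases and the sub-G1 hypodiploid fraction (DNA fragmentation) were read by flow cytometry.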

HCT-8 [2] = test: Cell cycle arrest in human HCT8 cells in hypoxic condition assessed as accumulation at G2/M phase at 10 uM after 48 hrs of drug washout by flow cytometry; assay type: functional
Method in brief: (§2)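 HCT-8 cells in D-MEM high glucose with 10% FCS, plated at 1–2 × 10^6 per 25 cm² flask and left to adhere overnight. Exposed to 10 µM for 24 h, normoxia or hypoxia (0.1% O₂, 95% N₂/5% CO₂), then washed out and reoxygenated 48 h. Floating plus EDTA-harvested cells fixed in 70% ethanol, stained with PI (50 µg/ml) plus RNase A, phase fractions read by flow cytometry.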

HCT-8 [3] = test: Cytotoxicity against human HCT8 cells after 72 hrs by SRB assay; assay type: functional, cell-based; conditions: HCT-8, 72 h
Method in brief: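 SRB assay on HCT-8 cells seeded at 5000/well and allowed 24 h adherence at 37 °C in 5% CO2, then given 72 h continuous exposure across a 10–100 concentration range, eight wells per condition. Maximum final DMSO was 0.1%. Fixed cells were stained with 0.4% SRB in 1% acetic acid, solubilised in 10 mM Tris and read at 540 nm. IC50 is the concentration giving a 50% reduction in net protein increase versus control.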

HCT-8 [4] = test: Cell cycle arrest in human HCT8 cells in normoxic condition assessed as accumulation at G2/M phase at 10 uM after 24 hrs of drug washout by flow cytometry; assay type: functional; method in brief: as §1
HCT-8 [5] = test: Induction of ROS production in human HCT8 cells under normoxic condition by flow cytometric method relative to untreated control; assay type: functional, cell-based
Method in brief: (§3)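 Dichlorofluorescein method. HCT-8 cells in D-MEM high glucose with 10% FCS, 1–2 × 10^6 per 25 cm² flask, adhered overnight, then given 10 µM under normoxia or hypoxia. DCFH-DA loaded 20 min at 37 °C. Cells harvested with Puck's EDTA, fluorescence read by flow cytometry with 535 nm filter. Expressed as % over DMSO-treated basal; mean ± SEM of at least three experiments.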

HCT-8 [6] = test: Effect on cell cycle arrest in human HCT8 cells in normoxic condition assessed as DNA fragmentation at 10 uM after 24 hrs by flow cytometry; assay type: functional; method in brief: as §1
HCT-8 [7] = test: Cell cycle arrest in human HCT8 cells in hypoxic condition assessed as accumulation at G0/G1 phase at 10 uM after 24 hrs of drug washout by flow cytometry; assay type: functional; method in brief: as §1
HCT-8 [8] = test: Cell cycle arrest in human HCT8 cells in hypoxic condition assessed as accumulation at S phase at 10 uM after 48 hrs of drug washout by flow cytometry; assay type: functional; method in brief: as §2
HCT-8 [9] = test: Cell cycle arrest in human HCT8 cells in normoxic condition assessed as accumulation at G2/M phase at 10 uM after 24 hrs by flow cytometry; assay type: functional; method in brief: as §1
HCT-8 [10] = test: Cell cycle arrest in human HCT8 cells in normoxic condition assessed as accumulation at G2/M phase at 10 uM after 48 hrs of drug washout by flow cytometry; assay type: functional; method in brief: as §2
HCT-8 [11] = test: Cell cycle arrest in human HCT8 cells in hypoxic condition assessed as accumulation at G2/M phase at 10 uM after 24 hrs of drug washout by flow cytometry; assay type: functional; method in brief: as §1
HCT-8 [12] = test: Cell cycle arrest in human HCT8 cells in normoxic condition assessed as accumulation at G0/G1 phase at 10 uM after 48 hrs of drug washout by flow cytometry; assay type: functional; method in brief: as §2
HCT-8 [13] = test: Effect on cell cycle arrest in human HCT8 cells in hypoxic condition assessed as DNA fragmentation at 10 uM after 24 hrs by flow cytometry; assay type: functional; method in brief: as §1
HCT-8 [14] = test: Cell cycle arrest in human HCT8 cells in hypoxic condition assessed as accumulation at S phase at 10 uM after 24 hrs by flow cytometry; assay type: functional; method in brief: as §1
HCT-8 [15] = test: Induction of ROS production in human HCT8 cells under hypoxic condition by flow cytometric method relative to untreated control; assay type: functional, cell-based; method in brief: as §3
HCT-8 [16] = test: Cytotoxicity against human HCT8 cells at 10 uM after 72 hrs by SRB assay; assay type: functional; conditions: HCT-8, 72 h
Method in brief: (§4)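 Single-concentration growth inhibition of HCT-8 cells: seeded at 5000/well with 24 h adherence at 37 °C in 5% CO2, then 72 h continuous drug exposure, eight replicate wells. Maximum final DMSO was 0.1%, with DMSO and MMC controls. Protein was stained with 0.4% SRB in 1% acetic acid, solubilised in 10 mM Tris and absorbance read at 540 nm.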

HCT-8 [17] = test: Cell cycle arrest in human HCT8 cells in normoxic condition assessed as accumulation at S phase at 10 uM after 48 hrs of drug washout by flow cytometry; assay type: functional; method in brief: as §2
HCT-8 [18] = test: Cell cycle arrest in human HCT8 cells in hypoxic condition assessed as accumulation at G2/M phase at 10 uM after 24 hrs by flow cytometry; assay type: functional; method in brief: as §1
HCT-8 [19] = test: Cell cycle arrest in human HCT8 cells in hypoxic condition assessed as accumulation at G0/G1 phase at 10 uM after 48 hrs of drug washout by flow cytometry; assay type: functional; method in brief: as §2
HCT-8 [20] = test: Effect on cell cycle arrest in human HCT8 cells in hypoxic condition assessed as DNA fragmentation at 10 uM after 48 hrs of drug washout by flow cytometry; assay type: functional; method in brief: as §1
HCT-8 [21] = test: Cell cycle arrest in human HCT8 cells in normoxic condition assessed as accumulation at G0/G1 phase at 10 uM after 24 hrs by flow cytometry; assay type: functional; method in brief: as §1
HCT-8 [22] = test: Cytotoxicity against human HCT8 cells at 100 uM after 72 hrs by SRB assay; assay type: functional; conditions: HCT-8, 72 h; method in brief: as §4
HCT-8 [23] = test: Cell cycle arrest in human HCT8 cells in normoxic condition assessed as accumulation at G0/G1 phase at 10 uM after 24 hrs of drug washout by flow cytometry; assay type: functional
HCT-8 [24] = test: Cell cycle arrest in human HCT8 cells in hypoxic condition assessed as accumulation at G0/G1 phase at 10 uM after 24 hrs by flow cytometry; assay type: functional; method in brief: as §1
HCT-8 [25] = test: Cell cycle arrest in human HCT8 cells in normoxic condition assessed as accumulation at S phase at 10 uM after 24 hrs by flow cytometry; assay type: functional; method in brief: as §1

CN1CCN(c2ccc3nnc4c([N+](=O)[O-])cnn4c3c2[N+](=O)[O-])CC1
Activity (HCT-8 [1]): 59% | Activity (HCT-8 [2]): 23% | pIC50 (HCT-8 [3]): 5.22 | IC90 (HCT-8 [3]): 18.5 µM | Activity (HCT-8 [4]): 13.4% | Activity (HCT-8 [5]): Active | Activity (HCT-8 [6]): 42% | Activity (HCT-8 [7]): 51.2% | Activity (HCT-8 [8]): 45.9% | Activity (HCT-8 [9]): 22.2% | Activity (HCT-8 [10]): 35.1% | Activity (HCT-8 [11]): 10.6% | Activity (HCT-8 [12]): 35.1% | Activity (HCT-8 [13]): 42.8% | Activity (HCT-8 [14]): 40.5% | Activity (HCT-8 [15]): Active | inhibition at 10 µM (HCT-8 [16]): 73.8% | Activity (HCT-8 [17]): 35.1% | Activity (HCT-8 [18]): 15.6% | Activity (HCT-8 [19]): 31.1% | Activity (HCT-8 [20]): 21% | Activity (HCT-8 [21]): 40.5% | inhibition at 100 µM (HCT-8 [22]): 98.7% | Activity (HCT-8 [23]): 48.6% | Activity (HCT-8 [24]): 43.8% | Activity (HCT-8 [25]): 37.3%

CN1CCN(c2ccc3c(c2)n2ncc([N+](=O)[O-])c2n[n+]3[O-])CC1
Activity (HCT-8 [1]): 27% | Activity (HCT-8 [2]): 12.6% | pIC50 (HCT-8 [3]): 4.20 | IC90 (HCT-8 [3]): > 100 µM | Activity (HCT-8 [4]): 13% | Activity (HCT-8 [5]): Active | Activity (HCT-8 [6]): 39% | Activity (HCT-8 [7]): 36.8% | Activity (HCT-8 [8]): 40.4% | Activity (HCT-8 [9]): 22.8% | Activity (HCT-8 [10]): 24.9% | Activity (HCT-8 [11]): 20.2% | Activity (HCT-8 [12]): 39.8% | Activity (HCT-8 [13]): 46.3% | Activity (HCT-8 [14]): 40.7% | Activity (HCT-8 [15]): Active | inhibition at 10 µM (HCT-8 [16]): 25.1% | Activity (HCT-8 [17]): 35.3% | Activity (HCT-8 [18]): 24.7% | Activity (HCT-8 [19]): 47% | Activity (HCT-8 [20]): 60% | Activity (HCT-8 [21]): 40.3% | inhibition at 100 µM (HCT-8 [22]): 93.2% | Activity (HCT-8 [23]): 48% | Activity (HCT-8 [24]): 34.6% | Activity (HCT-8 [25]): 36.9%

[O-][n+]1nc2ccnn2c2cc(-c3cccs3)ccc21
inhibition at 10 µM (HCT-8 [16]): 10.9% | inhibition at 100 µM (HCT-8 [22]): 48.5%

CCOC(=O)c1cn[nH]c1/N=[N+](/[O-])c1cnccc1O
inhibition at 10 µM (HCT-8 [16]): 3.87% | inhibition at 100 µM (HCT-8 [22]): 31.5%

CN1CCN(c2ccc3c(c2)n2ncc(-c4ccccc4)c2n[n+]3[O-])CC1
pIC50 (HCT-8 [3]): 5.00 | IC90 (HCT-8 [3]): > 100 µM | inhibition at 10 µM (HCT-8 [16]): 53% | inhibition at 100 µM (HCT-8 [22]): 69.6%

[O-][n+]1nc2ccnn2c2cc(-c3ccccc3)ccc21
inhibition at 10 µM (HCT-8 [16]): 13.2% | inhibition at 100 µM (HCT-8 [22]): 35.5%

CCOC(=O)c1cn[nH]c1/N=[N+](/[O-])c1cc([N+](=O)[O-])ccc1O
pIC50 (HCT-8 [3]): 4.19 | IC90 (HCT-8 [3]): > 100 µM | inhibition at 10 µM (HCT-8 [16]): 11.7% | inhibition at 100 µM (HCT-8 [22]): 60.4%

CCOC(=O)c1cnn2c1n[n+]([O-])c1cnccc12
pIC50 (HCT-8 [3]): 4.62 | IC90 (HCT-8 [3]): 49.1 µM | inhibition at 10 µM (HCT-8 [16]): 12.7% | inhibition at 100 µM (HCT-8 [22]): 97.4%

[O-][n+]1nc2ccnn2c2cc(O)ccc21
inhibition at 10 µM (HCT-8 [16]): -4.21% | inhibition at 100 µM (HCT-8 [22]): 19.7%
